Data on 18 compounds can be found in ChEMBL document CHEMBL1145113, “Synthesis and crystal structures of substituted benzenes and benzoquinones as tissue factor VIIa inhibitors” (J Med Chem, 2003).

The target in one assay is Coagulation factor X (Homo sapiens, UniProt P00742). The assay is described as follows: Inhibitory activity against coagulation factor X was determined. The method, boiled down: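 Human factor Xa at 0.3 nM with 0.15 mM S-2765 in 50 mM Tris-HCl pH 8.0, 100 mM NaCl, 0.1% BSA. A405 background was read immediately, then hydrolysis rate (p-nitroaniline release at 405 nm) after 60 min at room temperature. Seven concentrations in duplicate; % inhibition vs control; IC50 by four-parameter logistic fit.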
Chain of Coagulation factor X (P00742 41-179 limits assumed): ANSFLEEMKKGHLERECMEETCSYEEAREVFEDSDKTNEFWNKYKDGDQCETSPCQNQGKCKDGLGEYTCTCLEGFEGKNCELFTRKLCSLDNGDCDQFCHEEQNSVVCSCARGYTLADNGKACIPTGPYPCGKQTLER
Chain of Coagulation factor X (P00742 235-488 limits assumed): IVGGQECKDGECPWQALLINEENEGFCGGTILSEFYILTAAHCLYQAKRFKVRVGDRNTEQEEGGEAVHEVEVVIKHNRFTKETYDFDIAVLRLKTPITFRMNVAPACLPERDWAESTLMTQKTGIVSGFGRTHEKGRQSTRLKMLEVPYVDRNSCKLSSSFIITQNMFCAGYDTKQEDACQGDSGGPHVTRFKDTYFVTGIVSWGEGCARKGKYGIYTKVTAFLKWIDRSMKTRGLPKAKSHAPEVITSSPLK

A further assay addresses T1, Coagulation factor VII (Homo sapiens, UniProt P08709).
T1 sequence (P08709 whole entry): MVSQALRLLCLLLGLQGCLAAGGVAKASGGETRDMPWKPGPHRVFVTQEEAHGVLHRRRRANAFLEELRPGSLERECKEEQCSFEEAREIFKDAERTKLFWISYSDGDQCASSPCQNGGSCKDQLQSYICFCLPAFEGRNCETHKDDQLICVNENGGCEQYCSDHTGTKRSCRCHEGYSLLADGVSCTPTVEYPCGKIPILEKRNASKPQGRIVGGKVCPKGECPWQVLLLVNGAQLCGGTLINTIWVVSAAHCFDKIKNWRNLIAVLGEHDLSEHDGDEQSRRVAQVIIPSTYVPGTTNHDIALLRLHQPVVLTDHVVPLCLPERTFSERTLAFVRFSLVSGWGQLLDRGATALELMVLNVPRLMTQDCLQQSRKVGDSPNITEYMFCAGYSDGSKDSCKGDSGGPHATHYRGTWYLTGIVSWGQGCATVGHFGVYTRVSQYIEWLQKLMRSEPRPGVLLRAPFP
The experiment in a line: Inhibitory activity against coagulation factor VII was determined.

The test system of a further assay is Thrombin (Homo sapiens). The experiment in a line: Inhibitory activity against thrombin was determined at a concentration of 30 uM.

Broadly, the IC50 is the concentration at which inhibition is half-maximal. A higher IC50 goes with weaker potency. As to `N=C(N)c1ccc(CNC(=O)Cc2c(-c3ccccc3)ccc(NCCc3ccccc3)c2F)cc1`, on Coagulation factor X, the 50% inhibitory concentration (IC50) is more than 30 µM.

In turn, `CC(C)Nc1ccc(-c2cccc(N)c2)c(CC(=O)NCc2ccc(C(=N)N)cc2)c1F` gave an IC50 at Coagulation factor X of more than 30 µM.

As a reminder, the inhibition is the relative decrease from the control value, in per cent. Higher therefore signals a strong effect. As to `N=C(N)c1ccc(CNC(=O)c2cc(NS(=O)(=O)Cc3ccccc3)ccc2Sc2ccccc2)cc1`, the IC50 against Coagulation factor X and against Coagulation factor VII was more than 30 µM throughout. The same compound yielded an inhibition in the assay with Thrombin (Homo sapiens) of 22%.

For the compound `O=C(Cc1c(F)ccc(NS(=O)(=O)Cc2ccccc2)c1F)NCc1ccncc1`, the IC50 on Coagulation factor VII is more than 30 µM.

As for `CN(C)c1ccc(CNC(=O)c2cc(NS(=O)(=O)Cc3ccccc3)ccc2Sc2ccccc2)cc1`, the IC50 on Coagulation factor X and against Coagulation factor VII was more than 30 µM each time.

The compound `N=C(N)c1cccc(CNC(=O)Cc2c(F)ccc(NS(=O)(=O)Cc3ccccc3)c2F)c1` showed a concentration for half-maximal inhibition (IC50) against Coagulation factor VII of more than 30 µM.

Take `O=C(Cc1c(F)ccc(NS(=O)(=O)Cc2ccccc2)c1F)NCC1CCNCC1`: the IC50 against Coagulation factor X and at Coagulation factor VII was more than 30 µM throughout.

At Coagulation factor VII, `CN(C)c1ccc(CNC(=O)Cc2c(F)ccc(NS(=O)(=O)Cc3ccccc3)c2F)cc1` yielded an IC50 of more than 30 µM.

`N=C(N)c1ccc(CNC(=O)Cc2c(-c3ccccc3)ccc(NCCc3ccccc3)c2O)cc1` had a half-maximal inhibitory concentration (IC50) on Coagulation factor X of more than 30 µM.

As to `CC(C)Nc1ccc(-c2ccccc2)c(CC(=O)NCc2ccc(C(=N)N)cc2)c1O`, the IC50 on Coagulation factor X was more than 30 µM; on Coagulation factor VII it was 2.5 µM.

On to `N=C(N)c1ccc(CNC(=O)Cc2c(F)ccc(NS(=O)(=O)Cc3ccccc3)c2F)cc1`, for which the IC50 at Coagulation factor X and against Coagulation factor VII was more than 30 µM in each case.

As for `O=C(NCc1ccncc1)c1cc(NS(=O)(=O)Cc2ccccc2)ccc1Sc1ccccc1`, the IC50 against Coagulation factor X and against Coagulation factor VII was more than 30 µM each time.

`COc1c(NC(C)C)ccc(-c2ccccc2)c1CC(=O)NCc1ccc(C(=N)N)cc1` displayed an IC50 on Coagulation factor X of more than 30 µM.

Consider `N=C(N)c1ccc(CNC(=O)Cc2c(F)ccc(NCCc3ccccc3)c2F)cc1`, for which the IC50 against Coagulation factor X was more than 30 µM.

For the compound `O=C(Cc1c(F)ccc(NS(=O)(=O)Cc2ccccc2)c1F)NCCCn1ccnc1`, the IC50 at Coagulation factor X and at Coagulation factor VII was more than 30 µM in each case.

Consider `N=C(N)NCCCCCNC(=O)Cc1c(F)ccc(NS(=O)(=O)Cc2ccccc2)c1F`, for which the 50% inhibitory concentration (IC50) on Coagulation factor X and on Coagulation factor VII was more than 30 µM throughout.

Turning to `N=C(N)c1ccc(CNC(=O)Cc2c(-c3cccc(N)c3)ccc(NCc3ccccc3)c2F)cc1`, half-maximal inhibition on Coagulation factor VII (IC50) was put at 0.5 µM.

On Coagulation factor VII, `O=C(NCC1CCNCC1)c1cc(NS(=O)(=O)Cc2ccccc2)ccc1Sc1ccccc1` had an IC50 of more than 30 µM.
